What all share (assay type): cell-based
Assay [1] deals with Cystic fibrosis transmembrane conductance regulator (Homo sapiens), P13569 [F508del]. Nature of the assay: Corrector activity at CFTR F508del mutant (unknown origin) expressed in forskolin/VX-770-stimulated human CFBE41o- cells co-expressing HS-YFP assessed as increase in iodide influx measuring HS-YFP quenching at 2 to 10 uM incubated for 24 hrs by fluorescent method. Particulars: dose microM 2-10, time 24.0 hrs. A digest of the protocol: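 CFBE41o- bronchial epithelial cells stably expressing F508del-CFTR and halide-sensitive YFP, incubated 24 h with compound at 2 and 10 μM, vehicle (DMSO), or VX-809 (1 μM) as positive control. F508del-CFTR activity at the plasma membrane was then read as the rate of HS-YFP quenching caused by iodide influx.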

The test system is the same in assay [2]. Nature of the assay: Potentiation of CFTR F508 deletion mutant (unknown origin) expressed in CFBE41o- cells coexpressing HS-YFP assessed as increase in halide influx measuring HS-YFP quenching measured after acute treatment at 10 uM after 24 hrs in presence of forskolin and CFTR inhibitor-172 by fluorescent method.
For assay [3] the test system is unchanged. Nature of the assay: Potentiation of CFTR F508 deletion mutant (unknown origin) expressed in CFBE41o- cells coexpressing HS-YFP assessed as increase in halide influx measuring HS-YFP quenching measured after acute treatment at 0.08 to 50 uM after 24 hrs in presence of forskolin by fluorescent method. As to conditions: filed as opener, dose microM 0.08-50, time 24.0 hrs. In short, it runs like this: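 Concentration-response on CFBE41o- cells co-expressing F508del-CFTR and HS-YFP, pre-incubated 24 h at 32°C to rescue maturation. Compound was added acutely over 80 nM–50 μM with forskolin. Controls were forskolin alone and VX-770 (1 μM). Activity was measured by HS-YFP quenching from halide influx.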

Assay [4] shares this test system. Nature of the assay: (§1) Potentiation of CFTR F508 deletion mutant (unknown origin) expressed in CFBE41o- cells coexpressing HS-YFP assessed as increase in iodide influx measuring HS-YFP quenching incubated for 20 mins in presence of forskolin by fluorescent method. As to conditions: filed as opener.
Assay [5] deals with Cystic fibrosis transmembrane conductance regulator (Homo sapiens, UniProt P13569, F508DEL). The assay is described as §1.
The subject of assay [6] is Cystic fibrosis transmembrane conductance regulator (Homo sapiens), P13569 [F508del]. Nature of the assay: Potentiation of CFTR F508del mutant (unknown origin) expressed in human CFBE41o- cells co-expressing HS-YFP assessed as increase in halide influx measuring HS-YFP quenching measured after acute treatment at 2 to 20 uM for 20 mins in presence of forskolin by fluorescent method. Particulars: filed as opener, dose microM 2-20, time 20.0 min. In short, it runs like this:
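CFBE41o- cells stably co-expressing F508del-CFTR and HS-YFP were held 24 h at 32°C to rescue mutant trafficking. Cells were then acutely treated with compound (2 and 20 μM) plus forskolin (20 μM). Controls were forskolin alone and forskolin plus VX-770 (1 μM). Halide influx was read as the HS-YFP quenching rate.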

For assay [7] the test system is unchanged. Nature of the assay: Potentiation of CFTR F508 deletion mutant (unknown origin) expressed in CFBE41o- cells coexpressing HS-YFP assessed as increase in halide influx measuring HS-YFP quenching measured after acute treatment at 1 uM after 24 hrs in presence of forskolin and CFTR inhibitor-172 by fluorescent method.

Active and inactive are the calls of the source. No cut-off for these calls is given here.

For 17 compounds, Activity, Emax and EC50 results are on record in ChEMBL document CHEMBL4665741, “Synthesis and biological evaluation of thiazole derivatives on basic defects underlying cystic fibrosis” (Bioorg Med Chem Lett, 2020).

As a reminder, the EC50 is the midpoint of the concentration-response curve.

Sequence of Cystic fibrosis transmembrane conductance regulator (Homo sapiens), P13569 [F508del] (P13569 as listed by the source): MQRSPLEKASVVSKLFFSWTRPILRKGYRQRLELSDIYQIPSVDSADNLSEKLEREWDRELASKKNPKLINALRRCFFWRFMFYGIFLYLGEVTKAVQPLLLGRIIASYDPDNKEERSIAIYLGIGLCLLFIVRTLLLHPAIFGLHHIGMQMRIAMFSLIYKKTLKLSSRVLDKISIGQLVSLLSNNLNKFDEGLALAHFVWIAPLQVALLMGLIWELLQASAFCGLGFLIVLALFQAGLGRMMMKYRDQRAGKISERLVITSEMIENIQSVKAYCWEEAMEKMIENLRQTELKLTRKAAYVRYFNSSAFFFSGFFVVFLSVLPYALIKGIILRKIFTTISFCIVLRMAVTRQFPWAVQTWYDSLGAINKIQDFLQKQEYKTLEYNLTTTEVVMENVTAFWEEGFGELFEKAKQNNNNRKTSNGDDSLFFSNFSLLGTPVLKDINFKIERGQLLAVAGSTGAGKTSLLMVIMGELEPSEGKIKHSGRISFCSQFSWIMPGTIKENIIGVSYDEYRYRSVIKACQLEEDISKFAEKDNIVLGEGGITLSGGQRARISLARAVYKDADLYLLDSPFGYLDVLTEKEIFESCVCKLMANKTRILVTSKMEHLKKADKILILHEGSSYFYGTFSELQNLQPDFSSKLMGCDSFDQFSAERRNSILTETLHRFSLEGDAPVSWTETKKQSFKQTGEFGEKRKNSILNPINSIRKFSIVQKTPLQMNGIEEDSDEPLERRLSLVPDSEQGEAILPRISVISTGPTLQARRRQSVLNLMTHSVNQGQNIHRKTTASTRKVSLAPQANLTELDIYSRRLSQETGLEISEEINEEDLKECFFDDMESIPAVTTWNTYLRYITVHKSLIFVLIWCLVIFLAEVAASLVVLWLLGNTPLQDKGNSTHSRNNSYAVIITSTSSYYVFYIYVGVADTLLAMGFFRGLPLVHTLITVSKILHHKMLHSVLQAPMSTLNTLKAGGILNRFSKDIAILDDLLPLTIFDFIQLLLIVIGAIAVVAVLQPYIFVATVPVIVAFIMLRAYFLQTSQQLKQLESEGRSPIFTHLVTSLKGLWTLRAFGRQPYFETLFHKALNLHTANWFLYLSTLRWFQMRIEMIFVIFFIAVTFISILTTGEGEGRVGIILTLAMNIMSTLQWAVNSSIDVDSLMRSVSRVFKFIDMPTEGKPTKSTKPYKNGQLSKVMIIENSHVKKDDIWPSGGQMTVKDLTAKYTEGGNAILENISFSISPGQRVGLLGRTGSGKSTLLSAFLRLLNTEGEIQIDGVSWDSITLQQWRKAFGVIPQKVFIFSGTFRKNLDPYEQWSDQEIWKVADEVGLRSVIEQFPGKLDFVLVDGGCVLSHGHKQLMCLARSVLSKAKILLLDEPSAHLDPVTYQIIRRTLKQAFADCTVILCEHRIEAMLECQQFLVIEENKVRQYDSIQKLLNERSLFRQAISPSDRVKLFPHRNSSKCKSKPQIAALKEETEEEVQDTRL
Sequence of Cystic fibrosis transmembrane conductance regulator (P13569 as listed by the source): as above

With `CCN(C(=O)c1ccc(Cl)cc1)c1nc(CC(=O)O)cs1`, in assay [1], the outcome was inactive.
Regarding `CCOC(=O)Cc1csc(N(CC)C(=O)c2ccc(I)cc2)n1`, the result in assay [2] and in assay [1] was inactive. Moreover, the outcome in assay [3] and in assay [6] was Active. The Emax in assay [4] was determined as 1.9. The concentration giving a half-maximal response (EC50) in assay [5] stood at 3.2 µM.
Consider `O=C(O)Cc1csc(NC(=O)c2ccccc2)n1`, for which the outcome in assay [1] was inactive.
On the same count and under the same terms, next, `CCN(C(=O)c1cc(OC)c(OC)c(OC)c1)c1nc(CC(=O)O)cs1`: “inactive”.
`CCOC(=O)Cc1csc(N(CC)C(=O)c2ccc(Cl)cc2)n1`: the result in assay [2] and in assay [1] was inactive. Moreover, the outcome in assay [3] and in assay [6] was Active. Further, the Emax in assay [4] was found to be 1.8. In addition, the EC50 in assay [5] was determined as 1.8 µM.
As for `CCN(C(=O)c1ccccc1)c1nc(CC(=O)O)cs1`, the result in assay [1] was inactive.
Same read-out and setting: next, `CCOC(=O)Cc1csc(NC(=O)c2ccc(I)cc2)n1`: “inactive”; `CCOC(=O)Cc1csc(N(CC)C(=O)c2ccccc2)n1`: “inactive”.
On the same count and under the same terms, next, `CCN(C(=O)c1ccc(I)cc1)c1nc(CC(=O)O)cs1`: “inactive”.
For `CC(C)(C)c1cc(C(C)(C)C)c(NC(=O)c2c[nH]c3ccccc3c2=O)cc1O`, the result in assay [7] was inactive.
Take `CCOC(=O)Cc1csc(N(CC)C(=O)c2cc(OC)c(OC)c(OC)c2)n1`: in assay [1], the outcome was inactive.
`CCOC(=O)Cc1csc(NC(=O)c2cc(OC)c(OC)c(OC)c2)n1`: the result in assay [1] was inactive.
Same read-out and setting: the same measure for `CCOC(=O)Cc1csc(NC(=O)c2ccc(Cl)cc2)n1`: “inactive”.
The same measure, in the same setting: the same measure for `COc1cc(C(=O)Nc2nc(CC(=O)O)cs2)cc(OC)c1OC`: “inactive”.
On to `O=C(O)Cc1csc(NC(=O)c2ccc(Cl)cc2)n1`, for which the outcome in assay [1] was inactive.
For `O=C(O)Cc1csc(NC(=O)c2ccc(I)cc2)n1`, the outcome in assay [1] was inactive.
`CCOC(=O)Cc1csc(NC(=O)c2ccccc2)n1`: the result in assay [1] was inactive.
